Assays:
[1] = Aqueous solubility of compound at pH 7.4 using tris(hydroxymethyl)aminomethane (tris) salt form of compound; type: physicochemical; details: buffer
[2] = Aqueous solubility of compound at pH 6.5 using tris(hydroxymethyl)aminomethane (tris) salt form of compound; type: physicochemical; details: buffer
[3] = Aqueous solubility of compound at pH 1.2 using tris(hydroxymethyl)aminomethane (tris) salt form of compound; type: physicochemical; details: buffer
[4] = Oral bioavailability in cynomolgus monkey plasma at 5 mg/kg using tris(hydroxymethyl)aminomethane (tris) salt form of compound and measured up to 24 hrs by LC/MS-MS analysis; type: ADME, organism-based, Macaca fascicularis
Summary of the method: (§1)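 Plasma concentration–time data, n = 2, averaged. Cmax and Tmax read directly from the data. AUC0–24 by the linear trapezoidal rule. F calculated as dose-normalized AUC PO/IV.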

[5] = Oral bioavailability in Wistar-Hannover rat plasma at 5 mg/kg tris(hydroxymethyl)aminomethane (tris) salt form of compound and measured up to 24 hrs by LC/MS-MS analysis; type: ADME, organism-based; summary of the method: as §1
[6] = AUC (0 to 24 hrs) in cynomolgus monkey plasma at 5 mg/kg, po tris(hydroxymethyl)aminomethane (tris) salt form of compound and measured up to 24 hrs by LC/MS-MS analysis; type: ADME, organism-based, Macaca fascicularis; set-up: route oral, dose 5 mg/kg, time <=24
Summary of the method: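 Cynomolgus monkeys received an oral dose. AUC0–24 came from plasma concentration–time data by the linear trapezoidal rule, averaged for n = 2.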

[7] = AUC (0 to 24 hrs) in Wistar-Hannover rat plasma at 5 mg/kg, po tris(hydroxymethyl)aminomethane (tris) salt form of compound and measured up to 24 hrs by LC/MS-MS analysis; type: ADME, organism-based; set-up: route oral, dose 5 mg/kg, time <=24
Summary of the method: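 Male Wistar-Hannover rats (240–350 g), housed singly after 1 week of acclimation, were dosed orally. AUC0–24 came from plasma concentration–time data by the linear trapezoidal rule, averaged for n = 2. Lower detection limit was 1 ng/mL.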

[8] = Tmax in cynomolgus monkey plasma at 5 mg/kg, po tris(hydroxymethyl)aminomethane (tris) salt form of compound and measured up to 24 hrs by LC/MS-MS analysis; type: ADME, organism-based, Macaca fascicularis; summary of the method: as §1
[9] = Tmax in Wistar-Hannover rat plasma at 5 mg/kg, po tris(hydroxymethyl)aminomethane (tris) salt form of compound and measured up to 24 hrs by LC/MS-MS analysis; type: ADME, organism-based; summary of the method: as §1
[10] = Cmax in cynomolgus monkey plasma at 5 mg/kg, po tris(hydroxymethyl)aminomethane (tris) salt form of compound and measured up to 24 hrs by LC/MS-MS analysis; type: ADME, organism-based, Macaca fascicularis; set-up: route oral, dose 5 mg/kg, time <=24
Summary of the method: (§2)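 Cynomolgus monkeys dosed 1 mg/kg IV as the tris salt in 2% N-methylpyrrolidone/98% sulfobutylether-β-cyclodextrin (12.5%) in 50 mM TRIS, pH 8.0, or PO as the tris salt. Plasma was analysed by LC-MS/MS, n = 2. CL = IV dose/AUC; Vss = dose/(AUC × elimination rate constant); Cmax taken from observed data.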

[11] = Cmax in Wistar-Hannover rat plasma at 5 mg/kg, po tris(hydroxymethyl)aminomethane (tris) salt form of compound and measured up to 24 hrs by LC/MS-MS analysis; type: ADME, organism-based; set-up: route oral, dose 5 mg/kg, time <=24
[12] = Half life in cynomolgus monkey plasma at 5 mg/kg, po tris(hydroxymethyl)aminomethane (tris) salt form of compound and measured up to 24 hrs by LC/MS-MS analysis; type: ADME, organism-based, Macaca fascicularis; summary of the method: as §2
[13] = Half life in Wistar-Hannover rat plasma at 5 mg/kg, po tris(hydroxymethyl)aminomethane (tris) salt form of compound and measured up to 24 hrs by LC/MS-MS analysis; type: ADME, organism-based
[14] = Ratio of drug uptake in cynomolgus monkey unbound liver to plasma concentration at 1 mg/kg, iv tris(hydroxymethyl)aminomethane (tris) salt form of compound after 6 hrs by LC/MS-MS analysis; type: ADME, organism-based, Macaca fascicularis; details: other tissue
Summary of the method: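 Cynomolgus monkeys (n = 2) given a single IV dose as tris salt in 2% N-methylpyrrolidone / 98% sulfobutylether-betacyclodextrin (12.5%) in 50 mM TRIS buffer, pH 8.0. Plasma and liver sampled 6 h post-dose. Total concentrations converted to unbound using equilibrium-dialysis fu in plasma and liver. Ratio taken as mean free liver over free plasma concentration.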

[15] = Drug uptake in cynomolgus monkey liver at 1 mg/kg, iv tris(hydroxymethyl)aminomethane (tris) salt form of compound after 6 hrs by LC/MS-MS analysis; type: ADME, organism-based, Macaca fascicularis; details: read-out: Drug uptake
Summary of the method: (§3)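 Monkeys, n = 2, given 1 mg/kg IV as the tris salt in 2% N-methylpyrrolidone/98% sulfobutylether-β-cyclodextrin (12.5%) in 50 mM TRIS, pH 8.0. Plasma and liver concentrations were taken 6 h post-dose.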

[16] = Drug uptake in cynomolgus monkey assessed as plasma concentration at 1 mg/kg, iv tris(hydroxymethyl)aminomethane (tris) salt form of compound after 6 hrs by LC/MS-MS analysis; type: ADME, organism-based, Macaca fascicularis; summary of the method: as §3
[17] = Ratio of drug uptake in cynomolgus monkey liver to plasma at 1 mg/kg, iv tris(hydroxymethyl)aminomethane (tris) salt form of compound after 6 hrs by LC/MS-MS analysis; type: ADME, organism-based, Macaca fascicularis; details: liver and plasma
Summary of the method: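 Cynomolgus monkeys (n = 2) given 1 mg/kg IV as the tris salt in 2% N-methylpyrrolidone/98% sulfobutylether-β-cyclodextrin (12.5%) in 50 mM TRIS pH 8.0. Liver and plasma taken 6 h post-dose.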

COc1cc(C(=O)N2CCC3(CC2)CC(=O)c2c(cnn2C(C)C)C3)cc(-c2ccc(C(=O)O)cc2)n1.NC(CO)(CO)CO [CLESACOSTAT TROMETHAMINE]
solubility [1]: 4.77 mM
solubility [2]: 3.98 mM
solubility [3]: 1.32 mM
bioavailability [4]: 52%
bioavailability [5]: 48%
AUC(0-t) [6]: 36200 ng·h/mL
AUC(0-t) [7]: 2490 ng·h/mL
Tmax [8]: 1.13 h
Tmax [9]: 0.54 h
Cmax [10]: 5780 ng/mL
Cmax [11]: 390 ng/mL
half-life [12]: 11 h
half-life [13]: 5.6 h
Ratio [14]: 230
concentration at 6 h [15]: 1300 ng/mL
concentration at 6 h [16]: 88 ng/mL
Kp at 6 h [17]: 15
